pIC50, pKi: −log10 of the molar value.
Legend:
P2Y purinoceptor 2 [1] = target: P2Y purinoceptor 2 (Mus musculus, UniProt P35383); test: Antagonist activity at mouse P2Y2 receptor in mouse NG108-15 cells assessed as inhibition of UTP-induced calcium mobilization; type: functional, cell-based
Procedure, shortened: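 Mouse P2Y2 receptor natively expressed in NG108-15 neuroblastoma x glioma hybrid cells. Calcium mobilization evoked by 3 uM UTP (ca. 50-80% of maximal effect) was read with the fluorescent Ca2+ dye Fura-2 on a fluorescence plate reader. IC50 was taken from inhibition of the UTP response.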

P2Y purinoceptor 2 [2] = target: P2Y purinoceptor 2 (Homo sapiens, UniProt P41231); test: Antagonist activity at human recombinant P2Y2 receptor in 1321N1 cells assessed as inhibition of UTP-induced calcium mobilization; type: functional, cell-based
Procedure, shortened: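 Human P2Y2 receptor recombinantly expressed in 1321N1 astrocytoma cells. Calcium mobilization evoked by 1 uM UTP (ca. 50-80% of maximal effect) was read with the fluorescent Ca2+ dye Fura-2 on a fluorescence plate reader. IC50 was taken from inhibition of the UTP response.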

[3] = target: T1, Ectonucleoside triphosphate diphosphohydrolase 1 (Rattus norvegicus, UniProt P97687); test: Inhibition of rat NTPDase 1
T1 sequence (P97687 whole entry): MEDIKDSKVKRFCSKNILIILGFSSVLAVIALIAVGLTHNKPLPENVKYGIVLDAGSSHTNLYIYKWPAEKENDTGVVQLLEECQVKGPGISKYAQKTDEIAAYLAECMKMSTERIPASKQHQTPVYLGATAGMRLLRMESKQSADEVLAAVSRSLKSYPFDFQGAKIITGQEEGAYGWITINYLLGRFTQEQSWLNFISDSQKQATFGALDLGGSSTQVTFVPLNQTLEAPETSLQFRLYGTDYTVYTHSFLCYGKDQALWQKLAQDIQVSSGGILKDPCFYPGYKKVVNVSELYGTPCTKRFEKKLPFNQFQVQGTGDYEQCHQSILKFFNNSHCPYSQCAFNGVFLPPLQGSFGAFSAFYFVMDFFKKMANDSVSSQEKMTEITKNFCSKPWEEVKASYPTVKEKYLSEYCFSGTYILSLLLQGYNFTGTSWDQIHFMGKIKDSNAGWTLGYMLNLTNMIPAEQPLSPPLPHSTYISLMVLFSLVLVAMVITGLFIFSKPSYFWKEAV

5'-nucleotidase = target: T2, 5'-nucleotidase (Rattus norvegicus, UniProt P21588); test: Inhibition of rat ecto-5'-nucleotidase
T2 sequence (P21588 whole entry): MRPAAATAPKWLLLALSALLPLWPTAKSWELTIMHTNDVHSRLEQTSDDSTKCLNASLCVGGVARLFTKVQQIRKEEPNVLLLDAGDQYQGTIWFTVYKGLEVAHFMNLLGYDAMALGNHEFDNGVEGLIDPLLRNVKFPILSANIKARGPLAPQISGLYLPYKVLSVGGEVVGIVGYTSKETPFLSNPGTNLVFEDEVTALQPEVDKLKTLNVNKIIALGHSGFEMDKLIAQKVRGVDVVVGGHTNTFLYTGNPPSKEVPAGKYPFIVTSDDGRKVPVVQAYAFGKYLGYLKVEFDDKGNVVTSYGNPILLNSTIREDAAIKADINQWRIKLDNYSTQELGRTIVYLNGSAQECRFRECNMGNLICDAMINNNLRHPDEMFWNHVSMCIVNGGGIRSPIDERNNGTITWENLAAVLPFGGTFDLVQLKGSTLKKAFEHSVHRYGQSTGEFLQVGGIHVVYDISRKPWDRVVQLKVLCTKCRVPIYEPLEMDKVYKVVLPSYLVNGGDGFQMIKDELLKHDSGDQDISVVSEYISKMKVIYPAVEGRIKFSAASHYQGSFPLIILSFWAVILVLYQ

P2Y purinoceptor 4 = P2Y purinoceptor 4 (Homo sapiens, UniProt P51582); test: Antagonist activity at human P2Y4 receptor; type: functional
P2Y purinoceptor 6 = P2Y purinoceptor 6 (Rattus norvegicus, UniProt Q63371); test: Antagonist activity at rat P2Y6 receptor; type: functional
Sequence of P2Y purinoceptor 6 (Q63371 whole entry): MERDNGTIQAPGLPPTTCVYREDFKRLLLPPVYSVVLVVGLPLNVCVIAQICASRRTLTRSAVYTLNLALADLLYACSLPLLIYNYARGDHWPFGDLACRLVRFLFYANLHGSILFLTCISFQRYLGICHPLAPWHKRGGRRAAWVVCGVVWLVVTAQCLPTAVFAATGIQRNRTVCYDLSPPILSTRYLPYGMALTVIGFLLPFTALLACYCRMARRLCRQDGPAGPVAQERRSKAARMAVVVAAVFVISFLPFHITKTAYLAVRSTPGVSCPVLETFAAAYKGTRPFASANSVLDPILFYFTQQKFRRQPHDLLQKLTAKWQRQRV

Sequence of P2Y purinoceptor 2 (Mus musculus, UniProt P35383) (P35383 whole entry): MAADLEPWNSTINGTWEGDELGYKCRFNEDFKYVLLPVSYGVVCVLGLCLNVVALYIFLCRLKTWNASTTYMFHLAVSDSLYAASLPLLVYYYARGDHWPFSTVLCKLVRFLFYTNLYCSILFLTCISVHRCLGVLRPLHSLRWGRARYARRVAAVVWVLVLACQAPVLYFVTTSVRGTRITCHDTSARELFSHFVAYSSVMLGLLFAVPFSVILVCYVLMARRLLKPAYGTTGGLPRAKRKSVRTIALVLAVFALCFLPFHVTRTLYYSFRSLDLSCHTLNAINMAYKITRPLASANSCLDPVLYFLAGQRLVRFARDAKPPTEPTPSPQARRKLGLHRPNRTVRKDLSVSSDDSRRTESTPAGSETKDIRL
Sequence of P2Y purinoceptor 2 (Homo sapiens, UniProt P41231) (P41231 whole entry): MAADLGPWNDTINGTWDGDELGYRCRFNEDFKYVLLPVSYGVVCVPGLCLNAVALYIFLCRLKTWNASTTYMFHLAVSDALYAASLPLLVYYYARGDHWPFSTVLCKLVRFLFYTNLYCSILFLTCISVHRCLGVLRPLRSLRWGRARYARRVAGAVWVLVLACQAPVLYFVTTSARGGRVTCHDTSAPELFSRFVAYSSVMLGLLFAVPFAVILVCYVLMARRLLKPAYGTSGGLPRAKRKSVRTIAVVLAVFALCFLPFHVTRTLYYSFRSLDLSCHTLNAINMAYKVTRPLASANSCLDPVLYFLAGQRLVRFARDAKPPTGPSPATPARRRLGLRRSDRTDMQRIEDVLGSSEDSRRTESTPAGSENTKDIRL
Sequence of P2Y purinoceptor 4 (P51582 whole entry): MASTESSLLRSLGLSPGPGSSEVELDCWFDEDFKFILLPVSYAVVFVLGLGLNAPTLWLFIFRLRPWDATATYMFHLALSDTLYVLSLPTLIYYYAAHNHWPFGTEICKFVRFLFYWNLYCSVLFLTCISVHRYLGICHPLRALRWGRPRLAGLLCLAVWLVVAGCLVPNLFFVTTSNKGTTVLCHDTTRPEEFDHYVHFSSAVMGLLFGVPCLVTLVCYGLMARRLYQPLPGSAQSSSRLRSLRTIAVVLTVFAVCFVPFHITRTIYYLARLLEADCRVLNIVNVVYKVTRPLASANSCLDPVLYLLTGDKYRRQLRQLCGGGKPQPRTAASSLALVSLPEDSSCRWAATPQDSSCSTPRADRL

SMILES	pIC50 (P2Y purinoceptor 2 [1])	pIC50 (P2Y purinoceptor 2 [2])	further results
Nc1c(S(=O)(=O)O)cc(Nc2ccc(Cl)cc2)c2c1C(=O)c1ccccc1C2=O	–	5.27	–
Cc1ccc(Nc2cc(S(=O)(=O)O)c(N)c3c2C(=O)c2ccccc2C3=O)cc1	4.57	4.60	–
Nc1c(S(=O)(=O)O)cc(Br)c2c1C(=O)c1ccccc1C2=O [BROMAMINIC ACID]	< 4.00	–	–
Cc1ccc(Nc2cc(S(=O)(=O)O)c(N)c3c2C(=O)c2ccccc2C3=O)c(C)c1	5.05	5.27	–
Cc1ccc(C)c(Nc2cc(S(=O)(=O)O)c(N)c3c2C(=O)c2ccccc2C3=O)c1	4.77	4.52	–
Nc1c(S(=O)(=O)O)cc(Nc2ccc(Nc3ccccc3)cc2)c2c1C(=O)c1ccccc1C2=O	–	5.41	–
Nc1c(S(=O)(=O)O)cc(Nc2ccc(Nc3nc(Cl)nc(Nc4cccc(S(=O)(=O)O)c4)n3)c(S(=O)(=O)O)c2)c2c1C(=O)c1ccccc1C2=O [RB 2]	5.30	5.73	–
CC(=O)c1ccc(Nc2cc(S(=O)(=O)O)c(N)c3c2C(=O)c2ccccc2C3=O)cc1	< 4.00	–	–
COc1ccc(Nc2cc(S(=O)(=O)O)c(N)c3c2C(=O)c2ccccc2C3=O)cc1	4.77	4.94	–
Cc1ccccc1Nc1cc(S(=O)(=O)O)c(N)c2c1C(=O)c1ccccc1C2=O	5.00	4.79	–

Continued, in another order:

pIC50 (P2Y purinoceptor 2 [1])	pIC50 (P2Y purinoceptor 2 [2])	SMILES	further results
4.62	5.03	CCc1ccccc1Nc1cc(S(=O)(=O)O)c(N)c2c1C(=O)c1ccccc1C2=O	–
5.05	5.01	COc1ccccc1Nc1cc(S(=O)(=O)O)c(N)c2c1C(=O)c1ccccc1C2=O	pKi [3]: < 4.00; pKi (5'-nucleotidase): < 4.00; pIC50 (P2Y purinoceptor 4): 4.30; pIC50 (P2Y purinoceptor 6): < 4.00
4.92	5.24	CC(=O)Nc1ccc(Nc2cc(S(=O)(=O)O)c(N)c3c2C(=O)c2ccccc2C3=O)cc1	–
< 4.00	< 4.52	Nc1c(S(=O)(=O)O)cc(Nc2cccc(Cl)c2)c2c1C(=O)c1ccccc1C2=O	–
4.66	5.52	Cc1cccc(Nc2cc(S(=O)(=O)O)c(N)c3c2C(=O)c2ccccc2C3=O)c1	–
5.05	4.94	CCOc1ccc(Nc2cc(S(=O)(=O)O)c(N)c3c2C(=O)c2ccccc2C3=O)cc1	–
4.85	5.10	Cc1cccc(Nc2cc(S(=O)(=O)O)c(N)c3c2C(=O)c2ccccc2C3=O)c1C	–
< 4.00	–	Nc1c(S(=O)(=O)O)cc(Nc2cccc([N+](=O)[O-])c2)c2c1C(=O)c1ccccc1C2=O	–
4.77	4.82	CCOc1ccccc1Nc1cc(S(=O)(=O)O)c(N)c2c1C(=O)c1ccccc1C2=O	–

Source: ChEMBL document CHEMBL1141609, “Combinatorial synthesis of anilinoanthraquinone derivatives and evaluation as non-nucleotide-derived P2Y2 receptor antagonists” (Bioorg Med Chem Lett, 2008)
